HUVEC prolif 384 = blocks proliferation of human endothelial cells | HUVEC proliferation, CellTiter-Glo luminescence, 72 h; hits give low values | hit rate 1.1% among 86,000 | viability, % at 10 µM (by protocol);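 active = viability at or below 30%; inactive = viability above 30%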
Jurkat tox 60K = cytotoxic compounds reducing Jurkat cell viability; hit rate 1.2% among 56,000; Jurkat E6.1 viability, ATP luminescence, 48 h; inhibition, % at 4 µM; AID 463;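 active = inhibition above the mean inhibition of all tested compounds plus 3 SD, cut at about 28% in these data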
H69AR inhibit = blocks growth of human H69AR lung tumor cells. hit rate 6% among 85,000. viability, % at 10 µM. H69AR lung tumor viability, ATP luminescence, 72 h; hits give low values;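 active = viability at or below 40%; inactive = viability above 40%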;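 note: multidrug resistant small cell line overexpressing MRP-1 efflux transporter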
Lung fibro prol = blocks proliferation of human lung fibroblasts; viability, % at 10 µM; LL 47 human lung fibroblast viability, ATP luminescence; hits give low values; AID 719; hit rate 1.1% among 85,000;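 active = viability at or below 50% in the single dose screen; inactive = viability above 50%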;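 note: compound exposure lasted 72 h before the ATP readout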
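material = human LL 47 lung fibroblast cells | dosing = compounds added from tenfold dosing solution, 0.1% DMSO final | timing = overnight cell rest, 72 h compound treatment at 37 °C | measured by = CellTiter-Glo luminescence measuring cellular ATP | evaluation = % viability versus median cells-only luminescence | control set = cell-only wells, no compound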
Hits are given with their value; n = inactive; x = no result shown. Rows were chosen to be rich in hits. Some 6.4% of all compounds tested hit in one or more screens of this group.

SMILES	HUVEC prolif 384	Jurkat tox 60K	H69AR inhibit	Lung fibro prol
COc1ccc(C)cc1NC(=O)CSc1nnc(CC(=O)Nc2ccccc2C)n1C	n	x	n	n
c1nc(N2CCC3(CC2)OCCO3)c2[nH]cnc2n1	n	n	n	n
O=C(Nc1cccc(-c2nnc(-c3ccccc3)o2)c1)c1ccco1	n	n	15.4	n
Cc1ccccc1OCCCN1C(=O)C(=O)c2cccc(C)c21	n	n	17	n
COc1cc(C2=NOC(C(=O)NCc3ccco3)C2)cc(OC)c1OC (configuration not stated)	n	73	25	n
CCn1c(=O)c2cc(S(=O)(=O)NC3CCCCC3)ccc2n(CC)c1=O	n	n	n	n
CCn1c(=O)c(=O)[nH]c2cc(C(=O)Nc3ccc(S(=O)(=O)N4CCCC4)cc3)ccc21	n	n	n	n
Cc1nc(SCC(=O)Nc2ccccc2)c2oc3ccccc3c2n1	n	n	12.0	n
CCOc1cc(C#N)c(NC(=O)c2ccco2)cc1OCC	n	79	31	n
CCOc1ccccc1-c1cc(-c2ccc(OC)cc2)nc2c1c(=O)n(C)c(=O)n2C	n	n	20.6	n
COc1ccc(C(=O)c2c(C(F)(F)F)oc3c2C(=O)c2ccccc2C3=O)cc1	3.2	x	n	2.3
Cc1cccc(/C=N/n2c(C)cc(C)c(C#N)c2=O)c1	n	x	n	n
CC1CCC(NC(=O)c2ccc3nc[nH]c3c2)CC1 (configuration not stated)	n	x	n	n
COc1cccc(NC(=O)Cc2nnc(SCC(=O)c3ccccc3)n2C)c1	n	n	31.5	n
Cc1c(C(=O)/C=C/c2cccs2)oc2ccc(F)cc12	n	x	21	n
COc1ccccc1C1CC(c2ccc(Cl)cc2)Nc2ncnn21 (configuration not stated)	n	n	n	n
CCOc1ccccc1N(C(=O)CNC(=O)c1ccco1)C(C(=O)NC(C)(C)C)c1ccncc1 (configuration not stated)	n	n	n	n
COc1ccc(OC)c(NC(=O)CSc2nnc(CNc3ccc(C)cc3C)o2)c1	n	n	n	n
Cc1ccc(N(Cc2ccccc2F)S(C)(=O)=O)cc1C	n	x	n	n
Cc1ccc(-n2c(SCC(=O)Nc3ccc4c(c3)OCCO4)nnc2-c2ccco2)cc1	n	n	14	43
CSc1nc(-c2ccccc2O)nc(-c2ccccc2O)n1	n	n	n	n
O=S(=O)(c1ccc(Oc2ncnc3scc(-c4ccccc4)c23)cc1)N1CCOCC1	n	n	37.2	n
CCCOc1ccc(-c2nc(C#N)c(NCCCn3ccnc3)o2)cc1	28.4	x	n	n
COc1ccccc1NC(=O)c1cc(Cl)ccc1NC(=O)c1ccco1	n	x	n	n
CC(O)CN=c1cc(-c2ccccc2)oc2ccc(Cl)cc12 (configuration not stated)	n	x	29	n
SMILES	HUVEC prolif 384	Jurkat tox 60K	H69AR inhibit	Lung fibro prol
COc1ccc2cc(CN(CC3CCCO3)S(=O)(=O)c3ccccc3Cl)c(=O)[nH]c2c1 (configuration not stated)	n	x	n	n
O=c1c2ccccc2nc(SCc2nnc(-c3ccccc3)o2)n1-c1ccccc1	n	n	n	n
CCc1cccc2c(C(=O)Cn3nnc(-c4ccc(OC)c(OC)c4)n3)c[nH]c12	n	x	39	n
CC(=O)n1c(Cl)c(NC(=O)CCl)c2ccccc21	n	x	1.5	n
Cn1c(-c2c(N)n(C3CCCC3)c3nc4ccccc4nc23)nc2ccccc21	n	n	n	n
CCCOc1ccc2ccccc2c1/C=N/n1c(C)nnc1-n1nc(C)cc1C	n	82	24	n
Cc1ccc(/C=C/C2=Cc3c(sc(NC(=O)CSc4n[nH]c(N)n4)c3C#N)C(C)(C)C2)o1	n	n	28.5	n
CCCCn1c(CN2CCN(c3cccc(Cl)c3)CC2)nc2c1c(=O)[nH]c(=O)n2C	n	80.5	19.4	49.4
COc1ccc(Cl)cc1NC(=O)C12CCC(C)(C(=O)O1)C2(C)C (configuration not stated)	n	x	n	n
Nc1nc2ccc(N3CCOCC3)cc2s1	n	n	n	n
CN1CCN(CCCNC(=O)c2cc3c(-c4ccc(Cl)cc4)nn(C)c3s2)CC1	1.9	n	4.5	14
Cc1ccc(Sc2oc(/C=N/n3cnnc3)cc2Br)cc1	n	n	23	n
COc1ccc(C2=CC(c3sccc3C)n3nnnc3N2)cc1 (configuration not stated)	n	n	n	n
Cc1ccc(C)c(C(=O)CN2C3=NCCCN3c3ccccc32)c1	n	x	n	n

Compound activity from PubChem BioAssay.
